In the library only some 9.5% were active in any assay of this set; here they are far more common.
M1 antag = M1 muscarinic receptor (rat) antagonism. P08482. CHO-M1 cells, Fluo-4 calcium, ACh EC80 antagonist mode; active compounds read low. B-score at 10 µM. actives 3.4% (n = 64,000). AID 628;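 active means calcium fluorescence response, raw or row-and-column corrected B-score, differing from the plate sample mean either way at a set confidence level, mostly lower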
D1 mod = D1 dopamine receptor (human) allosteric modulation; P21728; HEK293 D1, CRE-luciferase, dopamine EC30 potentiation; actives deviate in either direction; B-score at 10 µM; actives 5.9% (n = 58,000); AID 641;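 active means luminescence count or its row- and column-corrected plate score outside the 99.7% band of the plate's sample wells, on either side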
M1 ag = activates the M1 muscarinic receptor | CHO-M1 cells, Fluo-4 calcium fluorescence, agonist mode; active compounds read high | B-score at 10 µM | actives 3% (n = 64,000) | AID 626;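 active means fluorescence rise, raw or as B-score row- and column-corrected plate score, outside the 99.7% band of its plate's samples, either direction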
HEK293 NFkB inh = lowers PMA/ionomycin-induced NF-kB signal in HEK293 cells. HEK-293 NF-kB luciferase reporter, luminescence. inhibition, % at 3 µM. actives 0.21% (n = 62,000);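 active means inhibition above the mean of all tested compounds plus 3 SD, cut at about 40% in these data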;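 further: 0% = stimulated DMSO wells and 100% = 10 µM reference inhibitor 5653914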
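System: NF-kB luciferase reporter HEK-293 cells | Replication: Single test | Control set: DMSO vs reference inhibitor | Evaluation: % inhibition | Schedule: 1 h pretreatment, 16 h stimulation, 37 °C | Probe or stimulus: PMA with ionomycin | Compound dosing: One dose, 3 µM | Detection: Luciferase luminescence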
Jurkat viability = cytotoxic compounds reducing Jurkat cell viability; Jurkat E6.1 viability, ATP luminescence, 48 h; inhibition, % at 4 µM; actives 1.2% (n = 56,000); AID 463;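 active means inhibition above the mean inhibition of all tested compounds plus 3 SD, cut at about 28% in these data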
mHtt clearance = compounds clearing mutant huntingtin protein; HeLa Exon1htt(103Q)mCFP, aggregate imaging; zero = plate's median compound well; inhibition, % at 1.5 µM; actives 0.42% (n = 47,000); AID 853;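 active means inhibition of aggregate fluorescence above about 70%, also judged a hit by eye on the cell image, limit read from the data, passing the limit was not always enough; inconclusive means no rule stated for this call; inactive means not judged a hit on image review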;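 further: cells exposed to compound for three days before fixation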
M1 agonist conf = confirmation of rat M1 muscarinic receptor agonists. shares compounds with M1 ag. CHO-M1 cells, Fluo-4 calcium fluorescence, agonist mode; actives lie on both sides. fluorescence change (max-min) at 10 µM. actives 19% (n = 1,700);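 active means fluorescence change differs from the solvent-only DMSO control mean at a set confidence level in both duplicate runs; inconclusive means differs from solvent-only control mean in just one of two runs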;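 further: an EC20 dose of acetylcholine follows compound addition during the same imaging run; raw fluorescence intensity difference in instrument units with no normalization to controls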
M4 ag counter = activates rat M4 receptor in counter-screen for M1 agonists | actives 9% (n = 1,700) | fluorescence change (max-min) at 10 µM | shares compounds with M1 ag | CHO M4/Gqi5 cells, Fluo-4 calcium fluorescence, agonist mode; actives lie on both sides | AID 1741;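 active means fluorescence change differing from the plate's solvent-only control wells at 99.7% confidence in both duplicates, whether higher or lower; inconclusive means differs from solvent controls in only one of two duplicates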
Target sequence (P08485 whole entry, looked up): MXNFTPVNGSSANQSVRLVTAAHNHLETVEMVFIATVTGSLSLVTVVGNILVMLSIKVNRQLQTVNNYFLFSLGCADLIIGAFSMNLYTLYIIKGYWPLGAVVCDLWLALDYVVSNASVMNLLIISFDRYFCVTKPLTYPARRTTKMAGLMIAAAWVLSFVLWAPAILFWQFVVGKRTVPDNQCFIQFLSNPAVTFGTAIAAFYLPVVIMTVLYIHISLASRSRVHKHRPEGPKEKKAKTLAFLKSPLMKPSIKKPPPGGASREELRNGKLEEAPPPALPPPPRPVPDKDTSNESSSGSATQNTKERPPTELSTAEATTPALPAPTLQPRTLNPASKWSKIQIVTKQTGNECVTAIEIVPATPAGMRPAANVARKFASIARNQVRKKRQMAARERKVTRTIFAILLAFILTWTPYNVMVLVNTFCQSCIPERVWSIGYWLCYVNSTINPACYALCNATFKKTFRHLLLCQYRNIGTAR
M1 antag conf = M1 muscarinic receptor (rat) antagonism, confirmed. shares compounds with M1 antag. CHO-M1 cells, Fluo-4 calcium, ACh EC80 antagonism; active compounds read low. calcium response (max-min fluorescence) at 10 µM. actives 43% (n = 1,700). AID 677;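 active means calcium response below the same-plate mean of wells given acetylcholine alone at its 80%-effect dose, minus 3 SD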;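 further: raw fluorescence intensity difference in arbitrary instrument units and not normalized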
mGluR4 antag = mGluR4 (human) activity, M1 antagonist secondary assay. AID 678. CHO-mGluR4 calcium flux, Fluo-4 fluorescence, glutamate EC80; active compounds read low. actives 0.9% (n = 1,700). shares compounds with M1 antag. fluorescence response (max-min) at 10 µM;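 active means fluorescence response below the plate's average for near-maximal glutamate wells, less 3 SD of those wells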;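 further: raw unnormalized fluorescence span taken in the window right after glutamate addition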
D1 mod confirm = D1 receptor (human) allosteric modulation, confirmed; shares compounds with D1 mod; HEK293 D1 CRE-luciferase, dopamine EC30 potentiation; active compounds read high; actives 88% (n = 2,200); AID 642; luminescence at 10 µM;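 active means luminescence in either of two replicates above the same-plate mean plus 3 SD of the low-dose dopamine control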
Isoprot counter = counter-screen for D1 modulators: isoproterenol response in HEK293 cells | shares compounds with D1 mod | HEK293 D1 CRE-luciferase, isoproterenol EC30 counter-screen; active compounds read high | luminescence at 10 µM | actives 63% (n = 2,200) | AID 647;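 active means luminescence in either replicate above plate mean of wells with a partly effective reference agonist dose plus 3 SD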;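 further: isoproterenol raises cAMP through native beta-adrenoceptor Gs so signal bypasses D1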
The depositor's hits bear a star; ? = inconclusive; / = no result shown.

SMILES | M1 antag | D1 mod | M1 ag | HEK293 NFkB inh | Jurkat viability | mHtt clearance | M1 antag conf | mGluR4 antag | others
OC(COCc1ccc(Cl)cc1)CN1CC=C(c2ccccc2)CC1 (stereo unspecified) | -4* | -1.2 | -2.8* | 12 | 2 | / | 475* | 177 | M1 agonist conf=-6.8;M4 ag counter=-22
CCCCOCCCn1c(N)c(C(=O)OCCOC)c2nc3ccccc3nc21 | -4* | -1 | 3.2 | / | / | 26 | 21* | 229
CN(C)c1ccc(CN2CC=C(c3ccc(F)cc3)CC2)cc1 | -5.7* | -0.89 | -0.0039 | 12 | -4 | -45 | 469* | 237
COc1ccc(C2NCc3ccccc3-n3cccc32)cc1 (stereo unspecified) | / | / | / | / | / | 20 | / | /
S=C1CN=C(c2ccccc2)c2cc(Cl)ccc2N1 | / | / | / | / | / | 28 | / | /
CN(C)CCN=Cc1c(O)n(-c2cccc3ccccc23)c(=O)[nH]c1=O | 0.36 | 0.66 | -0.49 | -1 | -4 | / | / | /
O=C1CC(N2CC=C(c3ccc(F)cc3)CC2)C(=O)N1c1ccc(F)cc1 (stereo unspecified) | / | / | / | / | / | -17 | / | /
CCCCN1C(=O)NC(=O)C2(Cc3ccccc3N3CCOCC32)C1=O (stereo unspecified) | 0.37 | -1.4 | -0.35 | 21 | 1 | 27 | / | /
Cc1nc2c(c(C)nn2-c2ccccc2)c(C)c1CCC(=O)N1CCC2(CC1)OCCO2 | 0.096 | 3 | -1 | -2 | 1 | / | / | /
Cc1c(N=Cc2c(O)n(CCc3ccccc3)c(=O)[nH]c2=O)c(=O)n(-c2ccccc2)n1C | -4.1* | 0.082 | 0.66 | / | / | 63 | 243* | 236
CCOC(=O)/C(CCCN(CC)CC)=N\O | -2.9* | 0.52 | -0.71 | 11 | -3 | / | 251* | 221
CN(C)CCc1nc2ccccc2c(=O)n1-c1ccccc1 | -6.2* | -0.13 | 0.84 | 2 | 0 | -1 | 475 | 249
O=C(C1CCN(S(=O)(=O)N2CCOCC2)CC1)N1CCC2(CC1)OCCO2 | 0.17 | -1.4 | 1.3 | 8 | 10 | 60 | / | /
CCOc1ccc(-n2c(O)c(C=NCCCn3ccnc3)c(=O)[nH]c2=O)cc1 | / | / | / | / | / | -45 | / | /
O=C(COc1ccc(Cl)cc1)N1CCN(Cc2ccccc2)CC1 | / | 0.067 | / | 7 | -3 | -12 | / | /
O=C(COc1ccc(Cl)cc1)NC1CN2CCC1CC2 (stereo unspecified) | -16* | -1.1 | 0.59 | 15 | -1 | / | 398* | 257
COc1ccc(CN2CCN(Cc3ccccc3)CC2)c(OC)c1 | -0.046 | -3.4 | -0.37 | 18 | 12 | / | / | /
O=C(NCC(c1cccnc1)N1CCN(c2ccc(F)cc2)CC1)Oc1ccccc1 (stereo unspecified) | -0.29 | / | 0 | 16 | / | / | / | /
C=CCn1c(O)c(C(C)=Nc2cc(OC)ccc2OC)c(=O)[nH]c1=O | -0.0093 | 0.56 | 0.14 | 5 | 0 | -19 | / | /
CN1CCC(OC(=O)C2c3ccccc3Oc3ccccc32)CC1 | -14* | -1.4 | -0.4 | / | / | / | 25* | 186
OCC12COC3c4ccccc4C(OC1)N32 (stereo unspecified) | 0.8 | 0.038 | -0.24 | 4 | -1 | / | / | /
O=C(c1cc2ccccc2oc1=O)N1CCC2(CC1)OCCO2 | -3.7* | -0.27 | -0.083 | 12 | 3 | / | 609 | 230
CCOCCCNC(=O)CN1C2CCC1CC(O)(c1ccc(OC)cc1)C2 (stereo unspecified) | 0.57 | -0.58 | 0.085 | -7 | 0 | -39 | / | /
CCCCCCn1c(O)c(C=Nc2c(C)n(C)n(-c3ccccc3)c2=O)c(=O)[nH]c1=O | -1.8 | / | 0.06 | / | / | 8 | / | /
Cc1[nH]c2c(Cl)cccc2c1CCN | -2.8* | 0.036 | 0.22 | 19 | 5 | 65 | 621 | 191
SMILES | M1 antag | D1 mod | M1 ag | HEK293 NFkB inh | Jurkat viability | mHtt clearance | M1 antag conf | mGluR4 antag | others
c1ccc(C(OCCN2CCNCC2)c2ccccc2)cc1 | -14* | 0.13 | 0.49 | 5 | -8 | / | 148* | 219
Cc1c(C(=O)N2CCC3(CC2)OCCO3)oc2ccccc12 | -2.3* | -0.7 | -0.45 | 5 | -2 | -18 | 519 | 171
OC(Cc1ccccc1)(c1ccccc1)C1CN2CCC1CC2 (stereo unspecified) | -7.2* | -0.32 | 0.96 | / | / | / | 55* | 274
CCN1CCN(Cc2cc(Br)cc(OC)c2O)CC1 | -1.9* | -2.4 | 0.024 | 10 | 0 | 48 | 350* | 243
COc1cc(C2NCc3ccccc3-n3cccc32)ccc1O (stereo unspecified) | -1.1* | -0.098 | -1 | 24 | -3 | 37 | 554 | 225
CCC(=NCCOc1ccc(Cl)cc1)c1c(O)n(C)c(=O)n(C)c1=O | -1 | / | 11* | / | / | -25 | / | / | M1 agonist conf=-9.8;M4 ag counter=?
Cc1ccc(S(=O)(=O)NCC2CCC(C(=O)N3CCC4(CC3)OCCO4)CC2)cc1 (stereo unspecified) | 0.38 | 0.002 | -0.13 | 6 | 2 | / | / | /
Cc1ccc(C2(O)CCN3CCCCC32)cc1 (stereo unspecified) | 0.48 | -1.6 | 0.58 | 14 | 3 | -57 | / | /
C=C(C)c1cccc(C(C)(C)NC(=O)NC2CN3CCC2CC3)c1 (stereo unspecified) | / | 0.036 | / | 32 | 5 | / | / | /
Cc1ccc2nc(N3CCC(C(=O)N4CCC5(CC4)OCCO5)CC3)sc2c1 | -1* | / | -0.049 | 4 | 12 | 9 | 471* | 247
COC(=O)CC1=C(C(=O)OC)C2(C(=O)N(C)c3ccccc32)C(C#N)=C(N)O1 (stereo unspecified) | 0.68 | -0.32 | -0.4 | 18 | / | / | / | /
O=C(O)c1cc2ccccc2oc1=O | -0.34 | -0.28 | -1.1 | 4 | 4 | 15 | / | /
CCN(CC)CCCNC(=O)c1c(O)c2ccccc2n(Cc2ccccc2)c1=O | -5.4* | / | -0.27 | / | / | / | 393* | 210
C[C@H]1OC[C@@H](C[N+](C)(C)C)O1 | -9.7* | 5.7* | 48* | / | / | / | / | / | M1 agonist conf=527*;M4 ag counter=220*;D1 mod confirm=10372*;Isoprot counter=2732

Screening results: PubChem, several laboratories
